Measured values published in ChEMBL document CHEMBL1131208, “Substituted 2-iminopiperidines as inhibitors of human nitric oxide synthase isoforms” (J Med Chem, 1998).
pIC50: −log10 of the molar value.

What was measured:
[1] = target: Nitric oxide synthase, inducible (Homo sapiens, UniProt P35228); assay: Inhibition of human Inducible nitric oxide synthase
[2] = target: Nitric oxide synthase (inducible and endothelial) (Homo sapiens) (UniProt P35228+P29474); assay: Selectivity is the ratio between the IC50 values of heNOS and hiNOS; assay type: protein assay
Outline: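 Recombinant human iNOS/eNOS expressed in Sf9 cells (baculovirus), partially purified by DEAE-Sepharose. Eight inhibitor concentrations were tested with 30 μM final L-arginine containing [3H]arginine, in Tris pH 7.6 with BSA, DTT, CaCl2, FAD, tetrahydrobiopterin and NADPH, 15 min at 37 °C. eNOS also had 40 nM calmodulin. [3H]citrulline was separated on cation-exchange resin and counted. Assays were run at least in duplicate; IC50 was derived.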

Nitric oxide synthase 1 = Nitric oxide synthase 1 (Homo sapiens, UniProt P29475); assay: Inhibition of human Neuronal nitric oxide synthase
Nitric oxide synthase 3 = target: T1, Nitric oxide synthase 3 (Homo sapiens, UniProt P29474); assay: inhibition of human endothelial constitutive Endothelial nitric oxide synthase (heNOS)
T1 sequence (P29474 whole entry): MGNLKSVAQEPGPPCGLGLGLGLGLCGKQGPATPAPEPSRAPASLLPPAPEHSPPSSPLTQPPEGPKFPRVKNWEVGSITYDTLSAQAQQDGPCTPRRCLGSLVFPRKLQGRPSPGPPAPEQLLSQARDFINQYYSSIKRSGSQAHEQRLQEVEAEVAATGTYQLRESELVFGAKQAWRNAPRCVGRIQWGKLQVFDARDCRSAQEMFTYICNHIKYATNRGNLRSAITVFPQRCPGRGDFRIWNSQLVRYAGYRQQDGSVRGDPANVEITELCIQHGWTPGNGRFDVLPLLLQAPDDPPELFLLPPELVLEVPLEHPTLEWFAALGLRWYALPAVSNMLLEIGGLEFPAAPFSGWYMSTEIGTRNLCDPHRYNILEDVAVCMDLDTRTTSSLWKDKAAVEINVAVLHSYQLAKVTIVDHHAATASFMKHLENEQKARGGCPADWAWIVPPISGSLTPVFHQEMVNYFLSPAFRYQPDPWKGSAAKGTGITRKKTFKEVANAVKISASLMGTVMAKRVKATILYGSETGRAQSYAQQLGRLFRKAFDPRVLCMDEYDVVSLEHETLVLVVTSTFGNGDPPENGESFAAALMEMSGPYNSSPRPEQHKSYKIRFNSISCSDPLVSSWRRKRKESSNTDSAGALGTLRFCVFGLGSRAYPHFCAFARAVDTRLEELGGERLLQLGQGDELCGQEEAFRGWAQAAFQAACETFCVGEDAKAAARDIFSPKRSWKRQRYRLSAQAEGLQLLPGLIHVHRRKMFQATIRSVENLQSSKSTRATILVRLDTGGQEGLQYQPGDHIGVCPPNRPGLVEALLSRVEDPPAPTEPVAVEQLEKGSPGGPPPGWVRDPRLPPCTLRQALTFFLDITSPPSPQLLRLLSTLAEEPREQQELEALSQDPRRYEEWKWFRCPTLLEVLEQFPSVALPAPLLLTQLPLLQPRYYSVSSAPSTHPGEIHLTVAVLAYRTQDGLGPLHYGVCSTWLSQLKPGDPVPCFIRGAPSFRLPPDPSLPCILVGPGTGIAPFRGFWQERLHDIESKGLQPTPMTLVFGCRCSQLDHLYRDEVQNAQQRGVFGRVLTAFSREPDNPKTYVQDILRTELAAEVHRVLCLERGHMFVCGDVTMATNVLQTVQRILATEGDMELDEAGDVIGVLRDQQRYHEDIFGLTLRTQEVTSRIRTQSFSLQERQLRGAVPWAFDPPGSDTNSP

Rattus norvegicus = assay: Compound at an oral dose of 10 mg/Kg was tested in vivo for the inhibition of plasma nitrite levels in LPS-treated rats; assay type: functional
Outline: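 Male Lewis rats dosed orally 1 h before intraperitoneal LPS (10–12.5 mg/kg) to induce iNOS. Plasma nitrite/nitrate measured 5 h after LPS by fluorometric assay. Percent inhibition is relative to LPS-only versus saline controls; n = 6 animals/dose.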

Chain of Nitric oxide synthase, inducible (P35228 whole entry): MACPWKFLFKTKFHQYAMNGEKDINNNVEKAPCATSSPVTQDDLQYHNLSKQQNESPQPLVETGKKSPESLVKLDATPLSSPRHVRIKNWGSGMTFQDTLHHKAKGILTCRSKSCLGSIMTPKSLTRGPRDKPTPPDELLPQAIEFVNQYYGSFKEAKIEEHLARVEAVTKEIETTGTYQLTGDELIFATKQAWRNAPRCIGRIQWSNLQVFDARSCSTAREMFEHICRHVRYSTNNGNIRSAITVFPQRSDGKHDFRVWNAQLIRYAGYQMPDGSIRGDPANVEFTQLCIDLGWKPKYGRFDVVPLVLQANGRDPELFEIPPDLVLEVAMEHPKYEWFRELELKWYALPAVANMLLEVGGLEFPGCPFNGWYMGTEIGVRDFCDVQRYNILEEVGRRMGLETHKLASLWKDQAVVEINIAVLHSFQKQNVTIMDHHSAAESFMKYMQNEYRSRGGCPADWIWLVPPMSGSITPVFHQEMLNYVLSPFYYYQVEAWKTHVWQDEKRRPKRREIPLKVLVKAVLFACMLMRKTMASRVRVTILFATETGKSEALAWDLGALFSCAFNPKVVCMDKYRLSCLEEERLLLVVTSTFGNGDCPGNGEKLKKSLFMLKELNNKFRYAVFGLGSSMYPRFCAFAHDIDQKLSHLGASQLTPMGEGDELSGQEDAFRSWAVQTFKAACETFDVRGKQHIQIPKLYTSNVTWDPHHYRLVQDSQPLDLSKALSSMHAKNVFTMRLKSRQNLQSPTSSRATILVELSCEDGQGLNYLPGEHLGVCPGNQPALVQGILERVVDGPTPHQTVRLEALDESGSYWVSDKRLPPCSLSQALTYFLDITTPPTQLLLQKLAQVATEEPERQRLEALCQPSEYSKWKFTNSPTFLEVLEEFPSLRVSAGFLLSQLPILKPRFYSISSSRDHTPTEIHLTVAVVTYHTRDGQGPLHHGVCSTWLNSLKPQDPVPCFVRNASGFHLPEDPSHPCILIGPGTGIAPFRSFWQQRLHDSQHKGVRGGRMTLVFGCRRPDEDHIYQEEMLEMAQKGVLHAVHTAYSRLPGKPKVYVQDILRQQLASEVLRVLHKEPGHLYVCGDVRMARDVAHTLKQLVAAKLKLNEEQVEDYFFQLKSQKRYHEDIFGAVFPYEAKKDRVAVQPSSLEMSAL
Chain of Nitric oxide synthase 1 (P29475 whole entry): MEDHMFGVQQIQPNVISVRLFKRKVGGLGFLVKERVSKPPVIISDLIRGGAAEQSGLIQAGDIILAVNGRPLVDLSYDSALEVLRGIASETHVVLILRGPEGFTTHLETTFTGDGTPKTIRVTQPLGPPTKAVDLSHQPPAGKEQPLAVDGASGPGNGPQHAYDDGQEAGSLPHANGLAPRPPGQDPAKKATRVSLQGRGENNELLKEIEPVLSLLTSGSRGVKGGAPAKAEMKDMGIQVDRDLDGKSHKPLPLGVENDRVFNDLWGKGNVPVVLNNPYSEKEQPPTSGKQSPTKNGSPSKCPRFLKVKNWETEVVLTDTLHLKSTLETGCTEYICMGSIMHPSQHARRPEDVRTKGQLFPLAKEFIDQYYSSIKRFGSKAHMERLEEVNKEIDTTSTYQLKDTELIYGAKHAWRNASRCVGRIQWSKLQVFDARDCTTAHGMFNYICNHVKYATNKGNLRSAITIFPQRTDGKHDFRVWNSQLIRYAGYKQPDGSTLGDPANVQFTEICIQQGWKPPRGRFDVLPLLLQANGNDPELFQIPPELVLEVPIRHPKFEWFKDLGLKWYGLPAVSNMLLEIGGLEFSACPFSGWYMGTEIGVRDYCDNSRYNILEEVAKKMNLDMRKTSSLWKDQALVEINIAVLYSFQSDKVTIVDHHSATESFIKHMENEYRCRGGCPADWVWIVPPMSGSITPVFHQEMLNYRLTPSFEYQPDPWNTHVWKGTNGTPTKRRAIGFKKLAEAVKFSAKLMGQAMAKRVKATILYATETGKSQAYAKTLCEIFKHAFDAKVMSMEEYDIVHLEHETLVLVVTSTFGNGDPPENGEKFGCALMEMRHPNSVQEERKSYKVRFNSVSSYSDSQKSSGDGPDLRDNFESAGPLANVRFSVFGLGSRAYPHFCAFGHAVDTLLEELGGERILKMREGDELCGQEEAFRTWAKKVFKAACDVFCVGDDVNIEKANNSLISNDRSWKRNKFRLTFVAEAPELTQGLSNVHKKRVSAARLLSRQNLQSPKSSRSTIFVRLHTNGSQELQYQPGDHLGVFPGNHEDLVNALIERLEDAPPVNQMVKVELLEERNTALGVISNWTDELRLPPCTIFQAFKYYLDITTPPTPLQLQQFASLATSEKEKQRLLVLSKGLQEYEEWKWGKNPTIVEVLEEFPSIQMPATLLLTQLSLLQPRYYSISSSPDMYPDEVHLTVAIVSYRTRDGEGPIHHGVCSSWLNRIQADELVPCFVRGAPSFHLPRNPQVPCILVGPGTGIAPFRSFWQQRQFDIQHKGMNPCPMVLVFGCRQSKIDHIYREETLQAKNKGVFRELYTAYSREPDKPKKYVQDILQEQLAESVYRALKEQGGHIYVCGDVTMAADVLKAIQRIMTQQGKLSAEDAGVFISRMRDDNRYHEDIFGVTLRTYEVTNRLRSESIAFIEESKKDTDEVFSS
Chain of Nitric oxide synthase (inducible and endothelial) (Homo sapiens) (P35228 whole entry, looked up, one chain of several): as the sequence (P35228 whole entry) above

Row | SMILES | pIC50 [1] | Selectivity [2] | pIC50 (Nitric oxide synthase 1) | pIC50 (Nitric oxide synthase 3) | inhibition in vivo at 10 mg/kg (Rattus norvegicus)
1 | NC1=NC(C(F)(F)F)CCC1 (stereo not given) | 6.30 | 4 | 6.30 | 5.70 | 
2 | CCC1CCN=C(N)C1 (stereo not given) |  | 5 |  |  | 
3 | CCC1CCNC(=N)C1 (stereo not given) | 5.59 |  | 5.80 | 4.89 | 
4 | CC1(C)CCN=C(N)C1 | 5.47 | 1.6 | 5.23 | 5.28 | 
5 | CC1CCCC(N)=N1 (stereo not given) | 6.30 | 1 | 6.40 | 6.22 | 
6 | NC1=NC(Cc2ccccc2)CCC1 (stereo not given) |  |  | 6.05 |  | 
7 | NC1=NCCC(C(F)(F)F)C1 (stereo not given) | 5.49 | 15 | 5.48 | 4.33 | 24%
8 | CC1CCC(N)=NC1 (stereo not given) | 5.29 |  |  | 4.24 | 
9 | CC1CCN=C(N)C1 (stereo not given) | 7.00 |  |  |  | 87%
10 | NC1=NC(CC2CCCCC2)CCC1 (stereo not given) |  | 64 |  |  | 
11 | N=C1CCCCN1 | 5.96 |  |  |  | 62%
12 | CC1CC(N)=NC(C)C1 (stereo not given) | 7.10 | 4 | 7.22 | 6.52 | 98%
13 | NC1=NC(C2CCCCC2)CCC1 (stereo not given) | 5.06 | 16 | 5.28 | 3.85 | 18%

Continued, in another order:

Row | pIC50 [1] | Selectivity [2] | pIC50 (Nitric oxide synthase 1) | pIC50 (Nitric oxide synthase 3) | SMILES | inhibition in vivo at 10 mg/kg (Rattus norvegicus)
14 | 4.00 | 2 | 4.55 | 3.66 | NC1=Nc2ccccc2CC1 | 
15 | 6.70 | 11 | 6.30 | 5.66 | CCCC1CCCC(N)=N1 (stereo not given) | 
16 | < 4.00 |  | < 4.00 | < 4.00 | CNC1=NCCCC1 | 
17 | < 4.00 |  | < 4.00 | < 4.00 | CCCC1CCN=C(N)C1 (stereo not given) | 
18 | < 4.00 |  | < 4.00 | < 4.00 | CN1CCCCC1=N | 
19 | 5.22 | 0.5 | 6.15 | 5.52 | CC1CCCN=C1N (stereo not given) | 
